How the values were obtained:
[1] = target: Amyloid-beta precursor protein (Homo sapiens) (UniProt P05067); experiment: Inhibition of amyloid beta (1 to 42) (unknown origin) self aggregation at 10 uM incubated for 24 to 48 hrs by Thioflavin-T based fluorometric assay; settings: time lower […], time upper 48.0 hrs
[2] = target: 5-hydroxytryptamine receptor 6 (Homo sapiens, UniProt P50406); experiment: Displacement of [3H]LSD from human 5HT6 receptor expressed in CHO-K1 membrane incubated for 60 mins by solid scintillation counting analysis; format: cell membranes
5-hydroxytryptamine receptor 6, sequence (P50406 whole entry): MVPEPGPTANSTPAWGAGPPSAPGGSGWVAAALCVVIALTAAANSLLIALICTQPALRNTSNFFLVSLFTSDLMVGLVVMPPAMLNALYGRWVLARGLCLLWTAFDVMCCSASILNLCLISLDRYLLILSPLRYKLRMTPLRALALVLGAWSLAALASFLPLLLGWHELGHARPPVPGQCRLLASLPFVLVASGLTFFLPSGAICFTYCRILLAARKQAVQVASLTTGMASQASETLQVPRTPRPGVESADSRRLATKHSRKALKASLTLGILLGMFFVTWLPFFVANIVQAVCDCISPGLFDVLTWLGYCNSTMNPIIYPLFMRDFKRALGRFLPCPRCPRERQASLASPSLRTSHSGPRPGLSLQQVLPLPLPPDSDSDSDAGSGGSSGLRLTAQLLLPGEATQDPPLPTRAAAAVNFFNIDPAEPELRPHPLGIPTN

Cholinesterase [3] = target: Cholinesterase (Equus caballus, UniProt P81908); experiment: Inhibition of equine serum BuChE using BTC as substrate preincubated with enzyme for 5 mins followed by substrate addition for 5 mins by Ellman's method; format: cell-free
Cholinesterase (Equus caballus, UniProt P81908), sequence (P81908 whole entry): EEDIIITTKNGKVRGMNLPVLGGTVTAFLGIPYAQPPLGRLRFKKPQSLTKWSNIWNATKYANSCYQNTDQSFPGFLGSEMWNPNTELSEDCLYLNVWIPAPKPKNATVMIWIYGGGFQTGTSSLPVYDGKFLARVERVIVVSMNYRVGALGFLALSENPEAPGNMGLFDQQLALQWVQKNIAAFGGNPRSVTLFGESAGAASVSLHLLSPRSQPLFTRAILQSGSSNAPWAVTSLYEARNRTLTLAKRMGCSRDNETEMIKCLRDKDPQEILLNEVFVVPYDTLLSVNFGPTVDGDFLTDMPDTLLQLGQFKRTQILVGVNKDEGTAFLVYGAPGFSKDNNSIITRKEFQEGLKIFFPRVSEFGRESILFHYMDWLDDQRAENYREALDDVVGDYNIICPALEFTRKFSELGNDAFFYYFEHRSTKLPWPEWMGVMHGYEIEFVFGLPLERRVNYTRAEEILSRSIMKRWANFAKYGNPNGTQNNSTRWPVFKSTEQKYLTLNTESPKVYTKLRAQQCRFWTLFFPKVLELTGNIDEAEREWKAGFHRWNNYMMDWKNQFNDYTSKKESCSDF

Cholinesterase [4] = target: T1, Cholinesterase (Homo sapiens, UniProt P06276); experiment: Inhibition of BuChE in human plasma using BTC as substrate at 10 uM preincubated with enzyme for 5 mins followed by substrate addition for 5 mins by Ellman's method relative to control; format: cell-free; settings: time 10.0 min
T1 sequence (P06276 whole entry): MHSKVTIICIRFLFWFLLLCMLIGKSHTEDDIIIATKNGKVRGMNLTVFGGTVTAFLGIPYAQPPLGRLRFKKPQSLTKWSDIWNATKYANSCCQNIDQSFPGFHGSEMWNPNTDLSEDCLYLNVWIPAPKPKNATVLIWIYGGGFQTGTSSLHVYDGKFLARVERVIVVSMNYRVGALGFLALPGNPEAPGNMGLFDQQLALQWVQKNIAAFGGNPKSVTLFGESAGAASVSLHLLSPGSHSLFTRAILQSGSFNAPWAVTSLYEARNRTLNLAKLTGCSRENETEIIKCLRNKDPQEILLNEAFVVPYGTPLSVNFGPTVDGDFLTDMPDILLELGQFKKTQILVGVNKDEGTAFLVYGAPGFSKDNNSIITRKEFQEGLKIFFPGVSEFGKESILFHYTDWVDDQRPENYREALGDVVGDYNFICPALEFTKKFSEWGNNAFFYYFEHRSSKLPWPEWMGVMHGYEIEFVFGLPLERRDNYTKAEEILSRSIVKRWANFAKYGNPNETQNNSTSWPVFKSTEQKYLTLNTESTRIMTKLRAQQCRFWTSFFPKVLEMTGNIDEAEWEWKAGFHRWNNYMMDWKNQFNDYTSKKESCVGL
Method in brief: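 Human plasma BuChE at 0.384 U/mL final, with DTNB in 0.1 M phosphate buffer pH 8.0. Compound at 10 µM screened, preincubated 5 min at 36 °C.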

Cholinesterase [5] = target: T1, Cholinesterase; experiment: Inhibition of BuChE in human plasma using BTC as substrate preincubated with enzyme for 5 mins followed by substrate addition for 5 mins by Ellman's method; format: cell-free
Method in brief: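 Human plasma BuChE at 0.384 U/mL final, with DTNB in 0.1 M phosphate pH 8.0. […] BTC solution (0.00375 M) added; A412 after 5 min. Run in triplicate; IC50 from nonlinear regression of residual activity versus concentration.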

Amyloid-beta precursor protein (Homo sapiens), sequence (P05067 whole entry): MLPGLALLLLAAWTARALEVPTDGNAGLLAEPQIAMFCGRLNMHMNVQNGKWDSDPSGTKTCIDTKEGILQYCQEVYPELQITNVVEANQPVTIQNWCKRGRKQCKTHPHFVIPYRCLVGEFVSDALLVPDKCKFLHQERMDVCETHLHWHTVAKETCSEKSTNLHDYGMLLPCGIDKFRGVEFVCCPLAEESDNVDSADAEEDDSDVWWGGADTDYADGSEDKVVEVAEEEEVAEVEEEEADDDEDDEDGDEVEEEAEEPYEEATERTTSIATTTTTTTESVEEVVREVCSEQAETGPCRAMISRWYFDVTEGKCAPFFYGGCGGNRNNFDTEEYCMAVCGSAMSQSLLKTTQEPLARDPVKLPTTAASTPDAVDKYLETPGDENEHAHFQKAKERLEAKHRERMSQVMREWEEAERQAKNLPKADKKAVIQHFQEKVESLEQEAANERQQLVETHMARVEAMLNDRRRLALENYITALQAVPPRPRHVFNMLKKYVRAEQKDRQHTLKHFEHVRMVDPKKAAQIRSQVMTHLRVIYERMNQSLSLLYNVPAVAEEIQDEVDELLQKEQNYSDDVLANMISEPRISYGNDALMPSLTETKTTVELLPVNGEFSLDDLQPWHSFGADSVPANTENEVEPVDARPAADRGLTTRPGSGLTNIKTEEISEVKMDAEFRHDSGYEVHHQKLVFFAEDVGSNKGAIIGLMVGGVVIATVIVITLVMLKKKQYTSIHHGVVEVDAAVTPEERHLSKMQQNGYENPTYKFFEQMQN

Compound	inhibition [1]	Ki [2]	IC50 (Cholinesterase [3])	inhibition (Cholinesterase [4])	IC50 (Cholinesterase [5])
CN(C)c1ccc(CNCCOc2cccc3c2ccn3S(=O)(=O)c2ccccc2)cc1	< 20%	3.5 nM	3080 nM	< 50%	
CC(=O)Oc1ccc(CNCCOc2cccc3c2CCN3S(=O)(=O)c2ccccc2)cc1	< 20%	70 nM	660 nM	< 50%	
O=S(=O)(c1ccccc1)n1ccc2c(OCCNCc3cccc(Cl)c3)cccc21	< 20%	5 nM	580 nM	> 50%	11800 nM
c1ccc(CNCCOc2cccc3c2CCN3Cc2ccccc2)cc1	72.5%	389 nM	997 nM	< 50%	
O=S(=O)(c1ccccc1)n1ccc2c(OCCNCC3CCCNC3)cccc21 (stereo unspecified)	27.3%	75 nM	2260 nM	< 50%	
O=S(=O)(c1ccccc1)n1ccc2c(OCCNCc3cccc(C(F)(F)F)c3)cccc21	< 20%	4 nM	2200 nM	< 50%	
O=S(=O)(c1ccccc1)n1ccc2c(OCCNCc3ccccc3Cl)cccc21			881 nM		10500 nM
O=S(=O)(c1ccccc1)n1ccc2c(OCCNCc3ccccn3)cccc21	< 20%	0.4 nM	1290 nM	< 50%	
COC(=O)c1ccc(CNCCOc2cccc3c2ccn3S(=O)(=O)c2ccccc2)cc1	< 20%	13 nM	14300 nM	< 50%	
CC(C)(C)OC(=O)N1CCC(CNCCOc2cccc3c2ccn3S(=O)(=O)c2ccccc2)CC1	69.7%	7 nM	4820 nM	< 50%	
c1ccc(CNCCOc2cccc3c2ccn3Cc2ccccc2)cc1	71.3%	232 nM	626 nM	< 50%	
COc1ccc(NS(=O)(=O)c2ccc(I)cc2)cc1N1CCN(C)CC1				< 50%	
CSc1ccc2c(c1)C(N1CCN(C)CC1)Cc1ccccc1S2 (stereo unspecified)				< 50%	
CC(=O)Oc1ccc(CNCCOc2cccc3c2ccn3S(=O)(=O)c2ccccc2)cc1			228 nM		1920 nM
O=S(=O)(c1ccccc1)n1ccc2c(OCCNCC3CCCC3)cccc21			269 nM		1360 nM
CC(=O)Oc1cccc(CNCCOc2cccc3c2ccn3S(=O)(=O)c2ccccc2)c1			474 nM		5620 nM
O=S(=O)(c1ccccc1)n1ccc2c(N3CCN(Cc4ccccc4)CC3)cccc21	< 20%	60 nM		< 50%	
CC(C)(C)OC(=O)N1CCCC(CNCCOc2cccc3c2ccn3S(=O)(=O)c2cccc3ccccc23)C1 (stereo unspecified)			5.8 nM		
O=[N+]([O-])c1ccc(CNCCOc2cccc3c2ccn3S(=O)(=O)c2ccccc2)cc1	35.1%	22 nM	18300 nM	< 50%	
CCOc1ccc(CNCCOc2cccc3c2ccn3S(=O)(=O)c2ccccc2)cc1	< 20%	13 nM	3300 nM	< 50%	
O=S(=O)(c1ccccc1)n1ccc2c(OCCNCc3ccc(Cl)cc3)cccc21	< 20%	16 nM	1320 nM	< 50%	
Cc1cccc(CNCCOc2cccc3c2CCN3Cc2ccccc2)c1	72.6%	1470 nM	1260 nM	< 50%	
O=S(=O)(c1ccccc1)N1CCc2c(OCCNCc3ccccc3)cccc21			1320 nM		

Compound	inhibition [1]	Ki [2]	IC50 (Cholinesterase [3])	inhibition (Cholinesterase [4])	IC50 (Cholinesterase [5])
O=S(=O)(c1ccccc1)n1ccc2c(OCCNCc3ccc4c(c3)OCCO4)cccc21	< 20%	0.5 nM	2170 nM	< 50%	
CN(CCOc1cccc2c1ccn2S(=O)(=O)c1ccccc1)Cc1ccccc1	< 20%	27 nM	1420 nM	< 50%	
Cc1cccc(CNCCOc2cccc3c2CCN3S(=O)(=O)c2ccccc2)c1	< 20%	12 nM	2300 nM	< 50%	
COc1cccc(CNCCOc2cccc3c2ccn3S(=O)(=O)c2ccccc2)c1	27.6%	3.6 nM	1660 nM	< 50%	
CC(C)(C)OC(=O)N1CCCC(CNCCOc2cccc3c2CCN3S(=O)(=O)c2ccccc2)C1 (stereo unspecified)			201 nM		1360 nM
Cc1cccc(CNCCOc2cccc3c2ccn3S(=O)(=O)c2ccccc2)c1			401 nM		2820 nM
Cc1cccc(CNCCOc2cccc3c2ccn3S(=O)(=O)c2cccc3ccccc23)c1	23.6%	12 nM	148 nM	< 50%	
CC(C)(C)OC(=O)N1CCCC(CNCCOc2cccc3c2[nH]c(=O)n3Cc2ccccc2)C1 (stereo unspecified)	43.9%	155 nM	467 nM	< 50%	
CC(C)(C)OC(=O)N1CCCC(CNCCOc2cccc3c2CC(=O)N3Cc2ccccc2)C1 (stereo unspecified)	65.2%	146 nM	1080 nM	< 50%	
CN(C)c1cccc(CNCCOc2cccc3c2ccn3S(=O)(=O)c2ccccc2)c1	< 20%	6 nM	894 nM	< 50%	
COc1ccc(CNCCOc2cccc3c2ccn3S(=O)(=O)c2ccccc2)cc1OC	36.8%	0.5 nM	3320 nM	< 50%	
CC(=O)Oc1ccc(CNCCOc2cccc3c2ccn3S(=O)(=O)c2cccc3ccccc23)cc1	< 20%	24 nM	261 nM	< 50%	
Cc1ccc(CNCCOc2cccc3c2ccn3S(=O)(=O)c2ccccc2)o1	< 20%	3 nM	3000 nM	< 50%	
COc1ccc(CNCCOc2cccc3c2ccn3S(=O)(=O)c2ccccc2)cc1	54.2%	1.4 nM	1330 nM	< 50%	
O=S(=O)(c1ccccc1)n1ccc2c(OCCNCC3CC3)cccc21	< 20%	2.7 nM	2220 nM	< 50%	
CC(=O)Nc1ccc(CNCCOc2cccc3c2ccn3S(=O)(=O)c2ccccc2)cc1	< 20%	0.3 nM	3800 nM	< 50%	
O=S(=O)(c1cccc2ccccc12)n1ccc2c(OCCNCc3ccccc3)cccc21			401 nM		
Cc1cccc(CNCCOc2cccc3c2ccn3Cc2ccccc2)c1		293 nM	958 nM	< 50%	
O=S(=O)(c1ccccc1)n1ccc2c(OCCNCc3ccc(F)cc3)cccc21	40.5%	6 nM	985 nM	< 50%	
CCOc1cccc(CNCCOc2cccc3c2ccn3S(=O)(=O)c2ccccc2)c1	< 20%	3 nM	2410 nM	< 50%	
O=S(=O)(c1ccccc1)n1ccc2c(OCCNCc3ccncc3)cccc21	< 20%	3 nM		< 50%	
CNCCOc1cccc2c1ccn2S(=O)(=O)c1ccccc1	< 20%	1.6 nM		< 50%	
O=S(=O)(c1ccccc1)n1ccc2c(OCCNCc3cc(Cl)cc(Cl)c3)cccc21			414 nM		

Reference: ChEMBL document CHEMBL4828761, “Development and crystallography-aided SAR studies of multifunctional BuChE inhibitors and 5-HT6R antagonists with β-amyloid anti-aggregation properties” (Eur J Med Chem, 2021)
